Here are results for 38 sequences from the array DNA melting data of Ke et al. (doi:10.1101/2024.01.08.574731).

Data set [1] in a line: folding enthalpy; higher = less favourable; fluorescence melt of hairpins on a sequencing array, two-state fit. Conditions: sodium 0.088 M. The essentials:
(§1)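 Melting temperature and folding enthalpy were obtained by bootstrapped two-state fitting. Fits used Cy3 fluorescence of library hairpins with annealed Cy3 and quencher oligos on a sequenced MiSeq flow cell, imaged in 50 mM Na-HEPES pH 8.0, 25 mM NaCl in 2.5 °C steps up to 60 °C and normalised to pre-quench Cy3 and control constructs. Four replicates were combined by inverse-variance weighting, and fitted temperatures were raised by 9.35 °C to match UV melts.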

Data set [2] is described as follows: melting temperature; fluorescence melt of hairpins on a sequencing array, two-state fit, raised by 9.35 °C to match UV melts. The conditions noted are these: sodium 0.088 M. The essentials:
as §1

As to GATCCGCACCGGATC ((((((...)))))), in data set [1], the folding enthalpy is -29.4 kcal/mol. Further, the Tm in data set [2] was determined as 57.1 °C.

Regarding GATCCGCAGGCGGATC ((((((....)))))), the folding enthalpy in data set [1] was -28.3 kcal/mol. Further, in data set [2], the Tm is 66.6 °C.

In the case of GATCCGCATCGGATC ((((((...)))))), the folding enthalpy in data set [1] was -38.3 kcal/mol. The Tm in data set [2] came to 56.5 °C.

With GATCCGCCATCGGATC ((((((....)))))), the folding enthalpy in data set [1] was -37 kcal/mol. The Tm in data set [2] was 57.4 °C.

In the case of GATCCGCCGACGGATC ((((((....)))))), the folding enthalpy in data set [1] was -38 kcal/mol. Further, the Tm in data set [2] was 58.3 °C.

GATCCGCCGCCGGATC ((((((....)))))): in data set [1], the folding enthalpy was -42.4 kcal/mol. In addition, the Tm in data set [2] turned out to be 59 °C.

Take GATCCGCGAAAGCGAATC (((.(((....))).))): in data set [1], the folding enthalpy is -20.2 kcal/mol. In addition, the Tm in data set [2] was determined as 49.2 °C.

Turning to GATCCGCGCACGGATC ((((((....)))))), the folding enthalpy in data set [1] is -39.2 kcal/mol. Moreover, the Tm in data set [2] turned out to be 59.1 °C.

Take GATCCGCGCCCGGATC ((((((....)))))): in data set [1], the folding enthalpy was -45.8 kcal/mol. Moreover, the Tm in data set [2] came to 56.5 °C.

Consider GATCCGCGGACGGATC ((((((....)))))), for which, in data set [1], the folding enthalpy is -37.5 kcal/mol. Moreover, the Tm in data set [2] came out at 56.2 °C.

Consider GATCCGCGGCCGGATC ((((((....)))))), for which the folding enthalpy in data set [1] was -38.4 kcal/mol. The Tm in data set [2] is 56 °C.

Take GATCCGCGTTCGGATC ((((((....)))))): the folding enthalpy in data set [1] is -36 kcal/mol. Also, in data set [2], the Tm worked out at 59 °C.

Turning to GATCCGCTGCGGATC ((((((...)))))), the folding enthalpy in data set [1] is -48.3 kcal/mol. In addition, the Tm in data set [2] amounted to 57.5 °C.

Turning to GATCCGCTTACGGATC ((((((....)))))), the folding enthalpy in data set [1] is -37.3 kcal/mol. For the same sequence, in data set [2], the Tm is 59 °C.

Take GATCCGGAACCGGATC ((((((....)))))): the folding enthalpy in data set [1] was -39.9 kcal/mol. Also, in data set [2], the Tm amounted to 62.5 °C.

On to GATCCGGACTCGGATC ((((((....)))))), for which, in data set [1], the folding enthalpy is -49.4 kcal/mol. Further, in data set [2], the Tm worked out at 59.2 °C.

For the sequence GATCCGGAGCCGGATC ((((((....)))))), in data set [1], the folding enthalpy is -60.6 kcal/mol. Moreover, the Tm in data set [2] is 56.3 °C.

Take GATCCGGCGTCGGATC ((((((....)))))): in data set [1], the folding enthalpy is -45.3 kcal/mol. Also, the Tm in data set [2] is 58.2 °C.

In the case of GATCCGGCTACGGATC ((((((....)))))), in data set [1], the folding enthalpy was -40.2 kcal/mol. Also, in data set [2], the Tm turned out to be 67.8 °C.

As for GATCCGGCTGCGGATC ((((((....)))))), the folding enthalpy in data set [1] was -38.4 kcal/mol. The Tm in data set [2] was determined as 61 °C.

Regarding GATCCGGGAAACCAGATC ((((.((....)).)))), in data set [1], the folding enthalpy was -27.8 kcal/mol. Besides, the Tm in data set [2] amounted to 35.6 °C.

In the case of GATCCGGGAAACCGGGTC ((.((((....)))).)), in data set [1], the folding enthalpy was -41.6 kcal/mol. Further, in data set [2], the Tm turned out to be 54.5 °C.

Regarding GATCCGGGACGGATC ((((((...)))))), the folding enthalpy in data set [1] was -37.1 kcal/mol. Moreover, in data set [2], the Tm was found to be 68.9 °C.

Take GATCCGGGATCGGATC ((((((....)))))): the folding enthalpy in data set [1] is -40.1 kcal/mol. In addition, the Tm in data set [2] amounted to 61.9 °C.

Take GATCCGGGCGCGGATC ((((((....)))))): in data set [1], the folding enthalpy is -39 kcal/mol. Further, the Tm in data set [2] was found to be 59.8 °C.

As for GATCCGGTATCGGATC ((((((....)))))), the folding enthalpy in data set [1] is -42.5 kcal/mol. Further, the Tm in data set [2] worked out at 63.5 °C.

As for GATCCGGTCACGGATC ((((((....)))))), in data set [1], the folding enthalpy was -34.7 kcal/mol. Moreover, in data set [2], the Tm is 69.3 °C.

Regarding GATCCGGTGCCGGATC ((((((....)))))), in data set [1], the folding enthalpy is -59.2 kcal/mol. Moreover, the Tm in data set [2] worked out at 58 °C.

Consider GATCCGTAACGGATC ((((((...)))))), for which the folding enthalpy in data set [1] is -34.1 kcal/mol. The Tm in data set [2] was found to be 57.6 °C.

In the case of GATCCGTACACGGATC ((((((....)))))), the folding enthalpy in data set [1] was -43.2 kcal/mol. Moreover, in data set [2], the Tm was determined as 61.2 °C.

Consider GATCCGTACCCGGATC ((((((....)))))), for which, in data set [1], the folding enthalpy was -39 kcal/mol. For the same sequence, the Tm in data set [2] came out at 56.4 °C.

Take GATCCGTAGCCGGATC ((((((....)))))): the folding enthalpy in data set [1] was -47.9 kcal/mol. For the same sequence, the Tm in data set [2] is 56.1 °C.

As to GATCCGTCATCGGATC ((((((....)))))), the folding enthalpy in data set [1] is -39 kcal/mol. In addition, the Tm in data set [2] came out at 59.3 °C.

As for GATCCGTCCCGGATC ((((((...)))))), in data set [1], the folding enthalpy was -39.4 kcal/mol. Further, the Tm in data set [2] is 61 °C.

In the case of GATCCGTCTACGGATC ((((((....)))))), in data set [1], the folding enthalpy is -45.5 kcal/mol. Moreover, the Tm in data set [2] was 63.7 °C.

GATCCGTCTGCGGATC ((((((....)))))): the folding enthalpy in data set [1] was -44.5 kcal/mol. In addition, the Tm in data set [2] was determined as 61.1 °C.

With GATCCGTGCCGGATC ((((((...)))))), the folding enthalpy in data set [1] was -44.5 kcal/mol. The Tm in data set [2] was 57.9 °C.

As for GATCCGTGGACGGATC ((((((....)))))), in data set [1], the folding enthalpy is -41 kcal/mol. For the same sequence, the Tm in data set [2] came out at 62.9 °C.
